The text below walks through data of ChEMBL document CHEMBL1125907, “Folate analogues. 34. Synthesis and antitumor activity of non-polyglutamylatable inhibitors of dihydrofolate reductase” (J Med Chem, 1991).

Molecules are shown by their SMILES. A value given as a limit tells only on which side of the number the result lay.

Assay [1] has as its system CCRF-CEM. As to the kind of experiment: (§1) Relative activity when compared to the activity of aminopterin in CCRF-CEM Human leukemia cell at a concentration of 50 uM. In kind it is functional. The method, boiled down:
(§2)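 Used purified folylpolyglutamate synthetase (FPGS) isolated from CCRF-CEM human leukemia cells. Each compound was tested as an alternative substrate. Activity was read as [3H]glutamate incorporation and expressed relative to aminopterin as reference substrate at 50 μM. Test compounds were examined at concentrations up to 200 μM.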

The target of assay [2] is T1, Dihydrofolate reductase (Homo sapiens, UniProt P00374).
T1 sequence (P00374 whole entry): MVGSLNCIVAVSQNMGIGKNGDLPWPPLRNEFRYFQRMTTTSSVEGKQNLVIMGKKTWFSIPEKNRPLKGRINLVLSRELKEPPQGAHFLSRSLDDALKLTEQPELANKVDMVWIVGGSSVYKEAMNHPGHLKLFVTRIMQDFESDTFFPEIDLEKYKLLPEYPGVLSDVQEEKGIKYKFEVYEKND
As to the kind of experiment: Compound was tested for its inhibitory activity on Recombinant Human Dihydrofolate Reductase.

For assay [3], the system named is CCRF-CEM. As to the kind of experiment: Relative activity when compared to the activity of aminopterin in CCRF-CEM Human leukemia cell at a concentration of 200 uM. The assay is classed as functional. The method, boiled down: as §2
Assay [4] deals with T2, Folylpolyglutamate synthase, mitochondrial (Homo sapiens, UniProt Q05932).
T2 sequence (Q05932 whole entry): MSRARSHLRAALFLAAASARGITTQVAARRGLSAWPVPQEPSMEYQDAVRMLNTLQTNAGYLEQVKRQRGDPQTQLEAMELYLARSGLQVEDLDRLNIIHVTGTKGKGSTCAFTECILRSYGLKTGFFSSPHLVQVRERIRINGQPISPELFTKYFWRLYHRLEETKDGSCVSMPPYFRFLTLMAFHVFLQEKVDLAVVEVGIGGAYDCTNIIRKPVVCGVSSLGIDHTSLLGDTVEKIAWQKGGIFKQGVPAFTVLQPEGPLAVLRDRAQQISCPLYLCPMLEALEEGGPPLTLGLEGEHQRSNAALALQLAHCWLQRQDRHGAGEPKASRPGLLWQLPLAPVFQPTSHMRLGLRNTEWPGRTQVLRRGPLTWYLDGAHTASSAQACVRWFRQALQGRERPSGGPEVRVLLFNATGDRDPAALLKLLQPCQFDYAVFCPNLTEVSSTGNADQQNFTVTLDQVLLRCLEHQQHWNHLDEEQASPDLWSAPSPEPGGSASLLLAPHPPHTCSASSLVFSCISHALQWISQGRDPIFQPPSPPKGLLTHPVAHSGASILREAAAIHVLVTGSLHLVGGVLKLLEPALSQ
Kind of assay: Compound was evaluated for the inhibition of Folyl-polyglutamate synthase in CCRF-CEM Human leukemia cell. The gist of the method: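 Purified folylpolyglutamate synthetase from CCRF-CEM human leukemia cells, with 50 µM aminopterin as substrate. Increasing amounts of test compound were added to the assay mixture. Activity was read as [3H]glutamate incorporation, and inhibition was expressed as IC50.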

The test system of assay [5] is H35R0.3. Kind of assay: Compound was tested for its inhibitory activity in tumor cell growth in H35 hepatoma cells. The assay is classed as functional, cell-based. As to conditions: Rattus norvegicus.
For assay [6], the system named is H35R0.3. Kind of assay: Compound was tested for its inhibitory activity in tumor cell growth in H35R cells. The assay is classed as functional, cell-based. As to conditions: Rattus norvegicus.
The subject of assay [7] is H35R0.3. Kind of assay: Compound was tested for growth inhibition of H35 Hepatoma cells. In kind it is functional, cell-based. As to conditions: Rattus norvegicus. The gist of the method:
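H35 hepatoma cells grown 24 h, then exposed to compound for a 6-h pulse (24–30 h); growth read as cell counts after 72 h in culture medium.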

The subject of assay [8] is H35R0.3. As to the kind of experiment: Compound was tested for inhibition of folinic acid transport in H35 Hepatoma cells. In kind it is functional, cell-based. As to conditions: Rattus norvegicus.
Assay [9] deals with Manca. As to the kind of experiment: Compound was tested for its inhibitory activity manca tumor cell growth. In kind it is functional, cell-based. As to conditions: Homo sapiens.
The test system of assay [10] is CCRF-CEM. Kind of assay: Compound was tested for its inhibitory activity in tumor cell growth in CCRF-CEM in human. The assay is classed as functional, cell-based.
In assay [11] the test system is H35R0.3. Kind of assay: Compound was tested for inhibition of folinic acid transport in H35 Hepatoma cells; No Inhibition at 50 uM. The assay is classed as functional, cell-based, Rattus norvegicus.
Assay [12] has as its system CCRF-CEM. The description is as §1. In kind it is functional. The gist of the method: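 Purified folylpolyglutamate synthetase from CCRF-CEM human leukemia cells; substrate activity measured as [3H]glutamate incorporation with compound up to 200 μM, expressed relative to aminopterin at 50 μM.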
This is another data set of the same source.

A word on the IC50: it is the concentration needed to halve the response being measured.

For the compound `Nc1nc(N)c2nc(CCc3ccc(C(=O)N[C@@H](CCC(=O)O)C(=O)O)cc3)cnc2n1`, the Relative activity in assay [1] stood at 60. Also, the IC50 in assay [2] is 4.1 nM.

As for `C=C(CC(NC(=O)c1ccc(CCc2cnc3nc(N)nc(N)c3n2)cc1)C(=O)O)C(=O)O` (stereo not drawn), in [3], the Relative activity is listed as below 2. In addition, the IC50 in [2] is 8.8 nM; in [4], above 200000 nM; in assay [5], 39 nM; in assay [6], 18400 nM; in [7], above 20000 nM; in assay [8], 5500 nM. Moreover, the IC50 in assay [9] was found to be 9.9 nM; in assay [10] it was 13 nM.

On to `CN(Cc1cnc2nc(N)nc(N)c2n1)c1ccc(C(=O)NC(C(=O)O)C(O)CC(=O)O)cc1` (stereo not drawn), for which the Relative activity in assay [1] is below 3. The concentration for half-maximal inhibition (IC50) was 5.3 nM in assay [2]; above 200000 nM in [4]; 85 nM in assay [5]; 5600 nM in assay [6]; “No inhibition” in assay [11]; 48 nM in [9].

For the compound `C=C(CC(NC(=O)c1ccc(C(CC)Cc2cnc3nc(N)nc(N)c3n2)cc1)C(=O)O)C(=O)O` (stereo not drawn), the Relative activity in assay [3] was below 1. Moreover, the IC50 is 5.8 nM in assay [2]; 118000 nM in [4]; 6.3 nM in assay [5]; 14000 nM in assay [6]; 14000 nM in assay [7]; 1500 nM in assay [8]. In addition, the results for the 50% inhibitory concentration (IC50) in assay [9] and in assay [10] were 3.8 nM and 7.4 nM, respectively.

For the compound `C=C(CC(NC(=O)c1ccc(N(C)Cc2cnc3nc(N)nc(N)c3n2)cc1)C(=O)O)C(=O)O` (stereo not drawn), in assay [3], the Relative activity is recorded as below 1. For the same compound, the IC50 in assay [2] is 6.4 nM; in assay [4] it was above 200000 nM; in [5], 16 nM; in assay [6], 21000 nM; in assay [7] it was 3900 nM; in assay [8] it was 7000 nM. Besides, the IC50 in [9] is 26 nM; in assay [10], 30 nM.

As to `Nc1nc(N)c2nc(CCc3ccc(C(=O)NC(C(=O)O)C(O)CC(=O)O)cc3)cnc2n1` (stereo not drawn), in assay [1], the Relative activity is recorded as below 3. The IC50 in assay [2] is 5.9 nM; in [4] it was above 50000 nM; in assay [9], 29 nM.

Turning to `Nc1nc(N)c2nc(CNc3ccc(C(=O)N[C@@H](CCC(=O)O)C(=O)O)cc3)cnc2n1` [AMINOPTERIN], the Relative activity in [12] is reported as 100.

Consider `CN(Cc1cnc2nc(N)nc(N)c2n1)c1ccc(C(=O)N[C@@H](CCC(=O)O)C(=O)O)cc1` [METHOTREXATE], for which the concentration for half-maximal inhibition (IC50) in assay [7] was found to be 85 nM; in assay [8], 18000 nM.
